Test results published in ChEMBL document CHEMBL5376013, “Design, synthesis and biological evaluation of novel morpholinopyrimidine-5-carbonitrile derivatives as dual PI3K/mTOR inhibitors” (RSC Med Chem, 2024).

Key:
Type in all cases: functional
Details in all cases: read-out: GI
SK-MEL-2 = assay: Antitumor activity against human SK-MEL-2 cells assessed as growth inhibition at 10 uM relative to control
Outline: (§1)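 After drug addition, plates were incubated 48 h at 37 °C under 5% CO2. Adherent cells were fixed with cold TCA (10% final, 60 min, 4 °C) and suspension cells with 16% final TCA. Staining used 0.4% SRB in 1% acetic acid, solubilized in 10 mM trizma, read at A515. Percent growth was calculated from time-zero, control and treated absorbances.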

SF-268 = assay: Antitumor activity against human SF-268 cells assessed as growth inhibition at 10 uM relative to control; outline: as §1
COLO 205 = assay: Antitumor activity against human COLO 205 cells assessed as growth inhibition at 10 uM relative to control; outline: as §1
PC-3 = assay: Antitumor activity against human PC-3 cells assessed as growth inhibition at 10 uM relative to control; outline: as §1
DU-145 = assay: Antitumor activity against human DU-145 cells assessed as growth inhibition at 10 uM relative to control; outline: as §1
OVCAR-8 = assay: Antitumor activity against human OVCAR-8 cells assessed as growth inhibition at 10 uM relative to control; outline: as §1
SF-539 = assay: Antitumor activity against human SF-539 cells assessed as growth inhibition at 10 uM relative to control; outline: as §1
CCRF-CEM = assay: Antitumor activity against human CCRF-CEM cells assessed as growth inhibition at 10 uM relative to control; outline: as §1
786-0 = assay: Antitumor activity against human 786-0 cells assessed as growth inhibition at 10 uM relative to control; outline: as §1
HCT-15 = assay: Antitumor activity against human HCT-15 cells assessed as growth inhibition at 10 uM relative to control; outline: as §1
K562 = assay: Antitumor activity against human K562 cells assessed as growth inhibition at 10 uM relative to control; outline: as §1
TK-10 = assay: Antitumor activity against human TK-10 cells assessed as growth inhibition at 10 uM relative to control
Outline: (§2)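 Drug exposure 48 h at 37 °C, 5% CO2. Adherent cells fixed with cold TCA (10% final), suspension cells with TCA (16% final). Stained with 0.4% SRB in 1% acetic acid, dissolved in 10 mM Tris, A515. Growth relative to time-zero and untreated control.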

RXF 393 = assay: Antitumor activity against human RXF 393 cells assessed as growth inhibition at 10 uM relative to control; outline: as §1
T47D = assay: Antitumor activity against human T47D cells assessed as growth inhibition at 10 uM relative to control; outline: as §2
Hs-578T = assay: Antitumor activity against human Hs-578T cells assessed as growth inhibition at 10 uM relative to control; outline: as §1
SNB-19 = assay: Antitumor activity against human SNB-19 cells assessed as growth inhibition at 10 uM relative to control; outline: as §2
CAKI-1 = assay: Antitumor activity against human CAKI-1 cells assessed as growth inhibition at 10 uM relative to control; outline: as §1
UO-31 = assay: Antitumor activity against human UO-31 cells assessed as growth inhibition at 10 uM relative to control; outline: as §2
HT-29 = assay: Antitumor activity against human HT-29 cells assessed as growth inhibition at 10 uM relative to control; outline: as §1
LOX IMVI = assay: Antitumor activity against human LOX IMVI cells assessed as growth inhibition at 10 uM relative to control; outline: as §1
NCI-H460 = assay: Antitumor activity against human NCI-H460 cells assessed as growth inhibition at 10 uM relative to control; outline: as §1
HL-60 = assay: Antitumor activity against human HL-60 cells assessed as growth inhibition at 10 uM relative to control; outline: as §1
U-251 = assay: Antitumor activity against human U-251 cells assessed as growth inhibition at 10 uM relative to control; outline: as §2
OVCAR-5 = assay: Antitumor activity against human OVCAR-5 cells assessed as growth inhibition at 10 uM relative to control; outline: as §1
NCI-H322M = assay: Antitumor activity against human NCI-H322M cells assessed as growth inhibition at 10 uM relative to control; outline: as §1
IGROV-1 = assay: Antitumor activity against human IGROV-1 cells assessed as growth inhibition at 10 uM relative to control; outline: as §1
MDA-MB-435 = assay: Antitumor activity against human MDA-MB-435 cells assessed as growth inhibition at 10 uM relative to control; outline: as §1
NCI-H522 = assay: Antitumor activity against human NCI-H522 cells assessed as growth inhibition at 10 uM relative to control; outline: as §1
SK-MEL-5 = assay: Antitumor activity against human SK-MEL-5 cells assessed as growth inhibition at 10 uM relative to control; outline: as §2
NCI-H23 = assay: Antitumor activity against human NCI-H23 cells assessed as growth inhibition at 10 uM relative to control; outline: as §1
MOLT-4 = assay: Antitumor activity against human MOLT-4 cells assessed as growth inhibition at 10 uM relative to control; outline: as §1
SN12C = assay: Antitumor activity against human SN12C cells assessed as growth inhibition at 10 uM relative to control; outline: as §2
MCF7 = assay: Antitumor activity against human MCF7 cells assessed as growth inhibition at 10 uM relative to control; outline: as §1
NCI-H226 = assay: Antitumor activity against human NCI-H226 cells assessed as growth inhibition at 10 uM relative to control; outline: as §1
NCI/ADR-RES = assay: Antitumor activity against human NCI-ADR-RES cells assessed as growth inhibition at 10 uM relative to control; outline: as §1
ACHN = assay: Antitumor activity against human ACHN cells assessed as growth inhibition at 10 uM relative to control; outline: as §1
BT-549 = assay: Antitumor activity against human BT-549 cells assessed as growth inhibition at 10 uM relative to control; outline: as §1
MDA-MB-231 = assay: Antitumor activity against human MDA-MB-231 cells assessed as growth inhibition at 10 uM relative to control; outline: as §1
SR = assay: Antitumor activity against human SR cells assessed as growth inhibition at 10 uM relative to control; outline: as §2
SK-OV-3 = assay: Antitumor activity against human SK-OV-3 cells assessed as growth inhibition at 10 uM relative to control; outline: as §2
SK-MEL-28 = assay: Antitumor activity against human SK-MEL-28 cells assessed as growth inhibition at 10 uM relative to control; outline: as §2
A498 = assay: Antitumor activity against human A498 cells assessed as growth inhibition at 10 uM relative to control; outline: as §1
A549 = assay: Antitumor activity against human A549 cells assessed as growth inhibition at 10 uM relative to control; outline: as §1
HCC 2998 = assay: Antitumor activity against human HCC 2998 cells assessed as growth inhibition at 10 uM relative to control; outline: as §1
EKVX = assay: Antitumor activity against human EKVX cells assessed as growth inhibition at 10 uM relative to control; outline: as §1
UACC-62 = assay: Antitumor activity against human UACC-62 cells assessed as growth inhibition at 10 uM relative to control; outline: as §2

**Q.** Which results are given for `N#Cc1c(-c2ccc(Cl)cc2)nc(N/N=C2/C(=O)Nc3ccccc32)nc1N1CCOCC1`?
**A.** inhibition of growth at 10 µM (SK-MEL-2): < 1%; inhibition of growth at 10 µM (SF-268): < 1%; inhibition of growth at 10 µM (COLO 205): 1%; inhibition of growth at 10 µM (PC-3): < 1%; inhibition of growth at 10 µM (DU-145): < 1%; inhibition of growth at 10 µM (OVCAR-8): < 1%; inhibition of growth at 10 µM (SF-539): < 1%; inhibition of growth at 10 µM (CCRF-CEM): < 1%; inhibition of growth at 10 µM (786-0): < 1%; inhibition of growth at 10 µM (HCT-15): 1%; inhibition of growth at 10 µM (K562): < 1%; inhibition of growth at 10 µM (TK-10): < 1%; inhibition of growth at 10 µM (RXF 393): < 1%; inhibition of growth at 10 µM (T47D): < 1%; inhibition of growth at 10 µM (Hs-578T): < 1%; inhibition of growth at 10 µM (SNB-19): < 1%; inhibition of growth at 10 µM (CAKI-1): < 1%; inhibition of growth at 10 µM (UO-31): < 1%; inhibition of growth at 10 µM (HT-29): < 1%; inhibition of growth at 10 µM (LOX IMVI): < 1%; inhibition of growth at 10 µM (NCI-H460): 17.6%; inhibition of growth at 10 µM (HL-60): < 1%; inhibition of growth at 10 µM (U-251): < 1%; inhibition of growth at 10 µM (OVCAR-5): < 1%; inhibition of growth at 10 µM (NCI-H322M): < 1%; inhibition of growth at 10 µM (IGROV-1): < 1%; inhibition of growth at 10 µM (MDA-MB-435): < 1%; inhibition of growth at 10 µM (NCI-H522): < 1%; inhibition of growth at 10 µM (SK-MEL-5): < 1%; inhibition of growth at 10 µM (NCI-H23): < 1%; inhibition of growth at 10 µM (MOLT-4): < 1%; inhibition of growth at 10 µM (SN12C): < 1%; inhibition of growth at 10 µM (MCF7): 1%; inhibition of growth at 10 µM (NCI-H226): < 1%; inhibition of growth at 10 µM (NCI/ADR-RES): < 1%; inhibition of growth at 10 µM (ACHN): < 1%; inhibition of growth at 10 µM (BT-549): < 1%; inhibition of growth at 10 µM (MDA-MB-231): < 1%; inhibition of growth at 10 µM (SR): 25.7%; inhibition of growth at 10 µM (SK-OV-3): < 1%; inhibition of growth at 10 µM (SK-MEL-28): < 1%; inhibition of growth at 10 µM (A498): < 1%; inhibition of growth at 10 µM (A549): 12.9%; inhibition of growth at 10 µM (HCC 2998): < 1%; inhibition of growth at 10 µM (EKVX): < 1%; inhibition of growth at 10 µM (UACC-62): < 1%
